Mdm2 ligase inh: Mdm2 E3 ligase (human) inhibition; Q00987; cell-based MDM2 ubiquitination luciferase reporter, 2 h; 0 = plate control, 100 = twice control, blank-subtracted; signal enhancement, % at 5 µM; actives 0.11% (n = 210,000);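 active = signal enhancement of 30% or more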;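 note: luminescence tracks abundance of the self-degrading MDM2-luciferase fusion protein; higher signal means inhibition of MDM2 E3 ligase activity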
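Material: Stable MDM2–luciferase fusion reporter cells | Amount: 2000 cells seeded into each well | Dosing: One concentration, 5 µM, with 0.2% DMSO | Incubation: 4 h cell settling then 2 h compound exposure, 37 °C | Measured by: Luciferase luminescence | Read-out basis: % enhancement relative to plate controls after blank subtraction | Benchmarks: Control and blank well means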
NPY Y2 blocker: NPY-Y2 (human) receptor antagonism | NPY-Y2 expressing cells, antagonist mode | inhibition, % at 2.7 µM | actives 0.99% (n = 140,000) | AID 793; in the data active = inhibition above about 17%
Target sequence (P49146 whole entry, looked up): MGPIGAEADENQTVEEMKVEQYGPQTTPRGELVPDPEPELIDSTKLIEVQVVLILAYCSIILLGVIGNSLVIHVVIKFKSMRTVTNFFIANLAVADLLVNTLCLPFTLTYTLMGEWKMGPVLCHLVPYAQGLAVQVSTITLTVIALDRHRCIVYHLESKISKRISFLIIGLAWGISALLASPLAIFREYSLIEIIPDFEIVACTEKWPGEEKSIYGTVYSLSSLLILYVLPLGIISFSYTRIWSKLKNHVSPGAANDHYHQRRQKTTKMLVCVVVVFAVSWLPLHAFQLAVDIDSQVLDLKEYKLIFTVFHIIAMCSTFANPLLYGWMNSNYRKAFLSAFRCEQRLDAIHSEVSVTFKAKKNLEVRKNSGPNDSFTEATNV
NPY1 pot ag: potentiators or agonists of human neuropeptide Y receptor Y1; activation, % at 3.6 µM; actives 0.37% (n = 220,000); P25929; NPY-Y1 expressing cells, potentiator/agonist activation; in the data active = activation above about 33%, passing the limit was not always enough;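 note: cells stimulated with NPY at EC10 then isoproterenol at EC100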
Target sequence (P25929 whole entry, looked up): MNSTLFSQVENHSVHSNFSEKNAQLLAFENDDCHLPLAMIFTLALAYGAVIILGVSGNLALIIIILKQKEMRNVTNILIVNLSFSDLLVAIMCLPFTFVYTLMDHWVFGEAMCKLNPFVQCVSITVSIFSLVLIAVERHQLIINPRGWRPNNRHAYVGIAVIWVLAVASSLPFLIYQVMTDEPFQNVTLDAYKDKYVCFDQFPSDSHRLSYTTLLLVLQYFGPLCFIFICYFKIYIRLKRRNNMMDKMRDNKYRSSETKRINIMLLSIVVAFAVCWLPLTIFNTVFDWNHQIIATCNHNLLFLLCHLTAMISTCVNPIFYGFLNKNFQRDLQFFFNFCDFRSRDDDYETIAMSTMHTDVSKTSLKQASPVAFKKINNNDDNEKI
NPY2 pot ag: human NPY-Y2 potentiation or agonism, primary screen; P49146; AID 1359; actives 0.45% (n = 220,000); activation, % at 3.6 µM; cells expressing NPY-Y2, potentiator/agonist read-out; in the data active = activation above about 27%;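 note: cells stimulated with NPY near EC25 plus isoproterenol at EC100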
Measles CPE: protection of cells from measles virus; Measles virus-infected cells, CPE protection, absorbance; protection (pct of control), % at 4 µM; actives 1.5% (n = 140,000); in the data active = protection mostly above about 24%, no sharp cut-off; inactive = mostly below about 26%
NPY-Y1 antag: blocks the human neuropeptide Y Y1 receptor. inhibition, % at 3.6 µM. AID 1040. HEK293-CNG Y1 cells, membrane potential fluorescence; NPY at EC95, then isoproterenol. P25929. actives 1% (n = 200,000);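 active = inhibition above the campaign mean inhibition of all tested compounds plus 3 SD, cut at about 20% in these data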
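Material: Y1- and CNG-channel-expressing HEK293 cells / Probe or stimulus: NPY 25 nM then isoproterenol 1 µM plus Ro 20-1724 25 µM / Doses: 3.6 µM single dose, DMSO 0.4% / Schedule: compound incubation 1 h at room temperature, readout 45 min post-stimulation / Signal: membrane potential fluorescence / Benchmarks: isoproterenol-only wells as full block versus NPY-plus-isoproterenol wells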
NPY-Y1 confirm: human NPY-Y1 potentiation or agonism, confirmation | shares compounds with NPY1 pot ag | cell-based NPY-Y1 potentiator/agonist assay | activation, % at 3.6 µM | actives 20% (n = 280) | AID 1546; in the data active = activation above about 45%;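 note: cells challenged with NPY at its EC10 plus isoproterenol stimulus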
NPY-Y2 counter: potentiates or activates NPY-Y2, counter-screen for NPY-Y1 hits; actives 20% (n = 280); HEK293-CNG cells, membrane-potential fluorescence (FLIPR), 1536-well; activation, % at 3.6 µM; shares compounds with NPY1 pot ag; AID 1649; in the data active = activation above about 33%
NPY-Y1 ag: human NPY-Y1 agonism as potentiator counter-screen. shares compounds with NPY1 pot ag. HEK293 Y1-CNGC, membrane potential fluorescence, agonist mode. activation, % at 3.6 µM. actives 50% (n = 280). AID 1697;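 active = percent activation above the mean of DMSO-only control wells plus 3 SD of those wells, cut at about 18% in these data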;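 note: cells challenged with isoproterenol plus Ro 20-1724 with no NPY in test wells; Y1 agonism lowers isoproterenol-driven cAMP and reduces probe fluorescence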
NPY-Y2 ag: counter-screen for NPY-Y1 potentiators or agonists: agonists of NPY-Y2. shares compounds with NPY1 pot ag. HEK293 Y2-CNGC, membrane potential fluorescence, agonist mode. activation, % at 3.6 µM. actives 67% (n = 280);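 active = activation above the solvent-only control wells' mean plus 3 SD, cut at about 11% in these data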;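 note: agonism lowers cAMP so well fluorescence drops in active wells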
CNGC inh 2: counter-screen for NPY-Y1 potentiators or agonists: CNG channel inhibitors; shares compounds with NPY1 pot ag; HEK293-CNG parental, isoproterenol cAMP, membrane potential fluorescence; actives 42% (n = 280); inhibition, % at 3.6 µM;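 active = inhibition above the mean of stimulated solvent-only control wells plus 3 SD, cut at about 22% in these data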
Each line names hits and unclear results; the compound was inactive in the other large screens (follow-up assays come after a bar, where shown). This is a sample that favours compounds with a hit; in the whole collection about 2.8% have one here.

O=C(c1ccccc1)N1CCN(c2n[nH]c(=O)[nH]c2=O)CC1	NPY1 pot ag 45 (no result: NPY Y2 blocker, Measles CPE) | NPY-Y1 confirm inactive | NPY-Y2 counter inactive | NPY-Y1 ag inactive | NPY-Y2 ag inactive | CNGC inh 2 inactive
O=C(Nc1ccc(S(=O)(=O)N2CCCCC2c2cccnc2)cc1)c1c(F)cccc1F (stereo unspecified)	none (no result: NPY Y2 blocker, Measles CPE)
FC(F)(F)c1cccc(NC(=S)Nc2ccc(Cl)c(Cl)c2)c1	NPY1 pot ag 45 (no result: NPY Y2 blocker, Measles CPE, NPY-Y1 antag) | NPY-Y1 confirm inactive | NPY-Y2 counter inactive | NPY-Y1 ag inactive | NPY-Y2 ag 25 | CNGC inh 2 inactive
O=C1NC(=O)C(CC(=O)N(Cc2cccs2)C2(C(=O)NC3CCCC3)CCCCC2)N1 (stereo unspecified)	none
CCN(CC)S(=O)(=O)c1ccc(OC)c(-n2cnnn2)c1	none (no result: NPY Y2 blocker, Measles CPE)
CC(C)(C)NC(=O)C(c1ccc(O)cc1)N(C(=O)Cn1nnc(-c2ccc(F)cc2)n1)c1ccccc1F (stereo unspecified)	NPY1 pot ag 52 (no result: NPY Y2 blocker, Measles CPE) | NPY-Y1 confirm inactive | NPY-Y2 counter inactive | NPY-Y1 ag 19 | NPY-Y2 ag 16 | CNGC inh 2 inactive
CC1(C)CC(Cc2nc(=S)[nH][nH]2)C(=O)O1 (stereo unspecified)	none (no result: NPY Y2 blocker, Measles CPE)
CCOc1ccc(NC(=S)NNC(=S)Nc2cccc(C(F)(F)F)c2)cc1	NPY1 pot ag 54 (no result: NPY Y2 blocker, Measles CPE, NPY-Y1 antag) | NPY-Y1 confirm inactive | NPY-Y2 counter inactive | NPY-Y1 ag 24 | NPY-Y2 ag 32 | CNGC inh 2 inactive
CCOC(=O)C1=C(CC)Nc2ccccc2N/C1=N\S(=O)(=O)c1cc(Br)ccc1Br	NPY1 pot ag 33 (no result: NPY Y2 blocker, Measles CPE) | NPY-Y1 confirm inactive | NPY-Y2 counter inactive | NPY-Y1 ag inactive | NPY-Y2 ag inactive | CNGC inh 2 inactive
COc1cc(=O)n(C)c2ccccc12	NPY1 pot ag 50 | NPY-Y1 confirm inactive | NPY-Y2 counter inactive | NPY-Y1 ag inactive | NPY-Y2 ag inactive | CNGC inh 2 inactive
COc1ccc(N=C2O/C(=C/c3sc(=S)n(CC4CCCO4)c3O)N=C2C#N)cc1 (stereo unspecified)	NPY1 pot ag 53 (no result: NPY Y2 blocker, Measles CPE, NPY-Y1 antag) | NPY-Y1 confirm inactive | NPY-Y2 counter 45 | NPY-Y1 ag 22 | NPY-Y2 ag 48 | CNGC inh 2 inactive
CCOC(=O)CSc1nc(=O)n2ccccc2n1	NPY1 pot ag 68 (no result: NPY Y2 blocker, Measles CPE) | NPY-Y1 confirm inactive | NPY-Y2 counter inactive | NPY-Y1 ag inactive | NPY-Y2 ag inactive | CNGC inh 2 inactive
O=C(CN1C(=O)CSc2ccc(S(=O)(=O)N3CCOCC3)cc21)NCc1cccnc1	none (no result: NPY Y2 blocker, Measles CPE)
S=C(NCC1CCCO1)NC1CCCC1 (stereo unspecified)	none (no result: NPY Y2 blocker, Measles CPE)
Cn1nc(C(F)(F)F)c(-c2ccc(F)cc2)c1NC(=O)Nc1ccc(F)cc1	NPY1 pot ag 48 (no result: NPY Y2 blocker, Measles CPE, NPY-Y1 antag) | NPY-Y1 confirm 59 | NPY-Y2 counter 45 | NPY-Y1 ag 58 | NPY-Y2 ag 52 | CNGC inh 2 49
Cc1ccccc1C(=O)N1CCN(c2ccc(NC(=S)NC(=O)c3cccs3)cc2)CC1	NPY1 pot ag 36 (no result: NPY Y2 blocker, Measles CPE) | NPY-Y1 confirm inactive | NPY-Y2 counter inactive | NPY-Y1 ag inactive | NPY-Y2 ag 15 | CNGC inh 2 inactive
Cc1cc(OC(=O)c2cc(Cl)nc3ccccc23)ccc1Cl	none
O=C(Nc1ccc(N2CCCCC2)c(Cl)c1)c1ccc(N2CCOCC2)c([N+](=O)[O-])c1	NPY1 pot ag 42 | NPY-Y1 confirm 48 | NPY-Y2 counter 37 | NPY-Y1 ag 34 | NPY-Y2 ag 40 | CNGC inh 2 25
CC(=O)Oc1cc2c3c(c1)/C(=C1/SC(=S)NC1=O)C(=O)N3C(C)(C)C=C2C	NPY1 pot ag 51 (no result: NPY Y2 blocker, Measles CPE, NPY-Y1 antag) | NPY-Y1 confirm inactive | NPY-Y2 counter 40 | NPY-Y1 ag 37 | NPY-Y2 ag 43 | CNGC inh 2 40
CCN(CC)C(=O)CSc1nnc2nnc3cc(OC)ccc3n12	none (no result: NPY Y2 blocker, Measles CPE, NPY-Y1 antag)
CCn1c(SCC(=O)Nc2ccc3c(c2)oc2ccccc23)nnc1-c1ccc(N)cc1	NPY1 pot ag 46 | NPY-Y1 confirm inactive | NPY-Y2 counter 37 | NPY-Y1 ag 38 | NPY-Y2 ag 43 | CNGC inh 2 inactive
CC(O)C1CCC2C3CC[C@H]4CC(O)CCC4(C)C3CC3(OCCO3)C12C (stereo partly specified)	NPY1 pot ag 57 | NPY-Y1 confirm inactive | NPY-Y2 counter inactive | NPY-Y1 ag inactive | NPY-Y2 ag inactive | CNGC inh 2 inactive
COc1ccc(C(=O)N2CCn3c2nc2ccccc23)cc1	none (no result: NPY Y2 blocker, Measles CPE)
CC[N+](CC)(CC)CCCCOc1ccc2c(c1)C(=O)c1cc(OCCCC[N+](CC)(CC)CC)ccc1-2	none (no result: NPY Y2 blocker, Measles CPE, NPY-Y1 antag)
O=C(OCC(=O)N1CCCc2ccccc21)c1cnc(Cl)c(Cl)c1	NPY1 pot ag 49 | NPY-Y1 confirm inactive | NPY-Y2 counter inactive | NPY-Y1 ag 22 | NPY-Y2 ag inactive | CNGC inh 2 25
COc1ccc(CCn2c(C)cc(C(=O)CSc3nnnn3-c3ccccc3)c2C)cc1	NPY1 pot ag 65 | NPY-Y1 confirm inactive | NPY-Y2 counter inactive | NPY-Y1 ag inactive | NPY-Y2 ag inactive | CNGC inh 2 inactive
CC(=O)NC12CC3CC(C1)CC(C(=O)OCC(=O)Nc1ncc(Cl)c(C)c1Cl)(C3)C2	NPY1 pot ag 45 | NPY-Y1 confirm inactive | NPY-Y2 counter inactive | NPY-Y1 ag inactive | NPY-Y2 ag inactive | CNGC inh 2 inactive
